Compounds with a hit are over-represented: about 1.8% of the library has one in this group of screens.
AI-2 QS modul: Vibrio harveyi AI-2 quorum sensing modulators, primary screen, JMH597 strain, luminescence/OD600 ratio; Vibrio harveyi JMH597 AI-2 luminescence/OD600 ratio, 9 h; stronger effect = lower value; strain lacks LuxN and CqsS sensors; 0 = neutral-control median; activity change, % at 7.5 µM; hit rate 0.4% among 300,000; in the data active = activity change below about -75%, passing the limit was not always enough; inconclusive = no clear call, values can overlap the other calls;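 note: luminescence divided by OD600 gain over 9 h not by final OD600 alone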
LANA-H2A inh: blockers of LANA interaction with H2A/H2B – biochemical, FP readout, HTS, primary screen. Protein LANA1 (Human herpesvirus 8 type P (isolate GK18)), Q9QR71. cell-free LANA-H2A/H2B peptide, fluorescence polarization. inhibition, % (concentration not given with the values). hit rate 0.6% among 320,000; in the data active = inhibition mostly above about 10%, no sharp cut-off; inactive = mostly below about 6.7%
ATG4B inh: ATG4B protease inhibitors, primary screen, biochemical, fluorescence, uHTS | Cysteine protease ATG4B (Homo sapiens), Q9Y4P1 | ATG4B cleavage of LC3-PLA2, NBD-HPC fluorescence, 1 h | inhibition, % at 8.33 µM | hit rate 0.51% among 340,000 | AID 504462, 2011; in the data active = inhibition above about 40%
Target sequence (Q9Y4P1 whole entry, looked up): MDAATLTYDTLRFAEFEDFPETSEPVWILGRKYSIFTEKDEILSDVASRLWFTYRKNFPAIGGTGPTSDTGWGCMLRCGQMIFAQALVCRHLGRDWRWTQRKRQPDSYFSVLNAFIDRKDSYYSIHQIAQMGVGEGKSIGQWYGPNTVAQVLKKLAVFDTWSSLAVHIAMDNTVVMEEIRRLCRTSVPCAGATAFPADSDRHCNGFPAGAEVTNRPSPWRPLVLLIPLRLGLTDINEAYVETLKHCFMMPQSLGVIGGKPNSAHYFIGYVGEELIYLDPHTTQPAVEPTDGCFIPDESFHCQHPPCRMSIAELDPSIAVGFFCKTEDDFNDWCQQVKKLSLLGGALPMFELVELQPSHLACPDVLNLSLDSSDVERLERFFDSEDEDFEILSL
HDAC3 inh: HDAC3 deacetylase inhibitors, primary screen, biochemical, fluorescence, cell-free homogeneous; recombinant HDAC3, fluorogenic peptide/trypsin coupled; inhibition, % at 8.3 µM; hit rate 0.15% among 320,000; AID 2718, 2010; in the data active = inhibition above about 26%, passing the limit was not always enough; inconclusive = no clear call, values can overlap the other calls
A1 inh: caspase 3/7 activation in MEF A1-2A-BIM cells, primary screen, A1 inhibitor project, cell-based, luminescence, HTS. Caspase-Glo 3/7 luminescence, 3 h; percent of clofoctol response, vehicle zero. caspase activation, % (concentration not given with the values). hit rate 0.066% among 330,000. AID 2462, 2010;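 active = over half of replicate activation scores above 10%, or exactly half above 10 with the replicate mean above 10; inconclusive = replicate mean below 10 yet half the replicates above 10; inactive = over half of replicates below 10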
HKDC1 inhibitor: HKDC1 hexokinase inhibitors, primary screen, biochemical, fluorescence, uHTS | recombinant HKDC1, G6PDH/diaphorase resazurin coupled fluorescence | inhibition, % at 20 µM | hit rate 0.16% among 340,000 | AID 493160, 2011;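 active = inhibition above about 35% when tested at 20 µM, limit read from the data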;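 note: plate controls were DMSO wells with enzyme for no effect and DMSO wells lacking enzyme for full effect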
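Test system: recombinant HKDC1 (HK5) hexokinase enzyme, produced in-house / Doses: 20 µM test compound, 1% DMSO / Timing: 90 min, room temperature / Detection: G6PDH/diaphorase-coupled fluorescence, 1 mM NADP, 100 µM resazurin, 525/613 nm / Control set: DMSO wells with and without enzyme mix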
JMH597 growth rt: Vibrio harveyi growth inhibition, confirmation, counter-screen for AI-2 quorum sensing project, JMH597 strain, OD600 absorbance | shares compounds with AI-2 QS modul | 9 h; lacks LuxN and CqsS sensors | growth inhibition, % at 7.5 µM | hit rate 1% among 750 | AID 2726, 2010;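 active = every replicate shows growth inhibition above 50%; inconclusive = at least half, but not all, replicates pass that cutoff; inactive = fewer than half of replicates pass it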
BB721 const-QS lum: luminescence inhibition in constitutive-on V. harveyi, confirmation, counter-screen for LuxS inhibitor project, strain BB721, luminescence readout; shares compounds with AI-2 QS modul; inhibition, % at 7.5 µM; hit rate 95% among 750; Vibrio harveyi BB721 luminescence, 9 h;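 active = inhibition above about 80% in every replicate, not just on average, limit read from the data; inconclusive = at least half of replicates past the limit, but not all; inactive = fewer than half of replicates past the limit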
BB721 growth rt: growth inhibition of V. harveyi BB721, confirmation, cytotoxicity control for AI-2 quorum sensing inhibitors, strain BB721, absorbance OD600. shares compounds with AI-2 QS modul. Vibrio harveyi BB721 growth, 9 h. growth inhibition, % at 7.5 µM. hit rate 3% among 750;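 active = every replicate shows growth inhibition above 50%; inconclusive = at least half but not all replicates above 50% inhibition; inactive = under half of replicates above 50% inhibition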
JMH597 AI-2 mod: Vibrio harveyi AI-2 signaling luminescence modulation – JMH597 strain, confirmation | Vibrio harveyi JMH597 AI-2 quorum sensing luminescence, 9 h; luxN and CqsS knockout, AI-2 only | hit rate 97% among 750 | shares compounds with AI-2 QS modul | inhibition, % at 7.5 µM;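 active = every replicate shows more than 75% inhibition of signal versus neutral control wells; inconclusive = half to three quarters of replicates exceed 75% inhibition; inactive = fewer than half of replicates exceed 75% inhibition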
An asterisk follows results filed as active.

`COc1ccc2cc(CO)c3cc(OC)c(OC)cc3c2c1` gave LANA-H2A inh -2, ATG4B inh -14, HDAC3 inh -2, A1 inh 0 and HKDC1 inhibitor 5.
O=C(O)c1ccccc1-c1ccc(/C=c2\sc3nc4cc(Br)cnc4n3c2=O)o1 was read as AI-2 QS modul 95, LANA-H2A inh -22, ATG4B inh 28, HDAC3 inh inconclusive, A1 inh -1 and HKDC1 inhibitor 68*.
For Cn1c2ccccc2c(=O)c2c(=O)n(-c3ccccc3)c(-c3ccc(C(C)(C)C)cc3)nc21 the results were AI-2 QS modul 35, LANA-H2A inh -1, ATG4B inh -7, HDAC3 inh -11, A1 inh 2 and HKDC1 inhibitor 26.
For CC1(c2ccccc2)NC(=O)N(CC(=O)Nc2cccc(C#N)c2)C1=O (stereo not given) the results were AI-2 QS modul -95*, LANA-H2A inh 3, ATG4B inh -17, HDAC3 inh 5, A1 inh 1, HKDC1 inhibitor 0, JMH597 growth rt -21, BB721 const-QS lum 97*, BB721 growth rt -3 and JMH597 AI-2 mod 98*.
Screening Clc1cccc(OCc2nc(-c3ccncc3)no2)c1 returned AI-2 QS modul -88*, LANA-H2A inh -4, ATG4B inh -20, HDAC3 inh -1, A1 inh 0, HKDC1 inhibitor -9, JMH597 growth rt 10, BB721 const-QS lum 96*, BB721 growth rt -11 and JMH597 AI-2 mod 97*.
Cc1ccc(SCc2nc(N)nc(Nc3ccccc3C)n2)cc1C was read as AI-2 QS modul 5, LANA-H2A inh 0, ATG4B inh 1, HDAC3 inh 7, A1 inh 0 and HKDC1 inhibitor 19.
`COCc1c(C(=O)OC/C(O)=C(\C#N)c2nc3ccccc3[nH]2)oc2ccccc12` gave AI-2 QS modul 7, LANA-H2A inh -1, ATG4B inh 24, HDAC3 inh 4, A1 inh 1 and HKDC1 inhibitor -9.
`CC(=O)NC(Cc1cccc(C)c1)C(=O)NC1CCN(S(=O)(=O)c2ccccc2)CC1` (stereo not given) gave AI-2 QS modul 55, LANA-H2A inh 13*, ATG4B inh 2, HDAC3 inh -1, A1 inh 0 and HKDC1 inhibitor -4.
For COc1cccc(CNC(=O)CC(NC(C)=O)c2ccccc2)c1 (stereo not given) the results were AI-2 QS modul 16, LANA-H2A inh 0, ATG4B inh 0, HDAC3 inh -2, A1 inh 0 and HKDC1 inhibitor -16.
COc1ccc(CNC(=O)c2cc(-c3cc(C)ccc3O)n[nH]2)cc1 was read as AI-2 QS modul -79*, LANA-H2A inh 5, ATG4B inh -12, HDAC3 inh 4, A1 inh 0, HKDC1 inhibitor -2, JMH597 growth rt -33, BB721 const-QS lum inconclusive, BB721 growth rt -13 and JMH597 AI-2 mod 84*.

Screens (PubChem BioAssay)
